Data on 35 compounds can be found in ChEMBL document CHEMBL1681784, “Development of sulfonamide AKT PH domain inhibitors” (Bioorg Med Chem, 2011).

The test system of assay [1] is BXPC-3. The assay is described as follows: Cytotoxicity against human BxPC3 cells by MTT assay. The format is functional, cell-based. A general note: Tetrazolium assays rely on reduction of a dye to a coloured formazan, in cell work by metabolically active cells.
Assay [2] deals with BXPC-3. In words: Inhibition of AKT phosphorylation at serine 473 residue in human BxPC3 cells at 10 uM after 4 hrs by ELISA. In kind it is cell-based. An outline of the steps: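 BxPC3 cells kept in DMEM with 10% heat-inactivated FBS and 4.5 g/L glucose under 5% CO2, mycoplasma-free. Compound made fresh as a 10 mM DMSO stock and dosed at 10 μM final into the medium for 4 h. Equal amounts of lysate run on an MSD pSer473-AKT/total AKT plate; read-out is the pAKT/AKT ratio.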
Background: ELISA stands for enzyme-linked immunosorbent assay.

Molecules are shown by their SMILES. Calls of active or inactive are those of the source. No cut-off for these calls is given here. Where only a bound is given, the exact number is not on record here.

Broadly, the IC50 is the concentration needed to halve the response being measured. Higher therefore signals weaker potency in that assay. `Nc1ccc(S(=O)(=O)Nc2nnc(CC(=O)O)s2)cc1` had an IC50 in assay [1] greater than 300 µM.

Compound `Cc1nnc(NS(=O)(=O)c2ccc(N)cc2)s1` [SULFAMETHIZOLE] gave an IC50 in assay [1] greater than 300 µM.

`CCOC(=O)c1nnc(NS(=O)(=O)c2ccc(NC(C)=O)cc2)s1` showed an IC50 in assay [1] greater than 300 µM.

Compound `Nc1ccc(S(=O)(=O)Nc2nnc(S(N)(=O)=O)s2)cc1` returned an IC50 in assay [1] greater than 300 µM.

For the compound `CCCCCCCCCCCCc1ccc(S(=O)(=O)Nc2ccccc2)cc1`, 38 µM corresponded to half-maximal inhibition in assay [1] (IC50). In addition, the inhibition result in assay [2] is “inactive”.

Regarding `CCCCCCc1ccc(S(=O)(=O)Nc2nncs2)cc1`, 266 µM corresponded to half-maximal inhibition in assay [1] (IC50).

In assay [1], `CCCCCCCCCC(=O)Nc1ccc(S(=O)(=O)Nc2nnc(S(N)(=O)=O)s2)cc1` had a concentration for half-maximal inhibition (IC50) greater than 300 µM.

In assay [1], `CCCCCCCCCCCCc1ccc(S(=O)(=O)Nc2nnc(C)s2)cc1` had an IC50 of 51 µM.

The compound `CCCCc1ccc(S(=O)(=O)Nc2nncs2)cc1` gave an IC50 in assay [1] greater than 300 µM.

Turning to `CC(=O)Nc1ccc(S(=O)(=O)Nc2nnc(S(N)(=O)=O)s2)cc1`, the IC50 in assay [1] was greater than 300 µM.

`CC(=O)Nc1ccc(S(=O)(=O)Nc2nnc(CO)s2)cc1` registered an IC50 in assay [1] greater than 300 µM.

Consider `CCc1nnc(NS(=O)(=O)c2ccc(N)cc2)s1` [SULFAETHIDOLE], for which the IC50 in assay [1] is greater than 300 µM.

Turning to `CC(=O)Nc1ccc(S(=O)(=O)Nc2nnc(C(C)(C)C)s2)cc1`, the IC50 in assay [1] is greater than 300 µM.

Compound `CCCCCCCCCC(=O)Nc1ccc(S(=O)(=O)Nc2nnc(CC)s2)cc1` registered an IC50 in assay [1] of 146 µM.

As for `CCCCCCCCCC(=O)Nc1ccc(S(=O)(=O)Nc2nnc(C(C)(C)C)s2)cc1`, in assay [1], the IC50 was greater than 300 µM.

In assay [1], `O=S(=O)(Nc1nnc(CO)s1)c1ccc(-c2ccccc2)cc1` showed an IC50 greater than 300 µM.

For the compound `CC(=O)Nc1ccc(S(=O)(=O)Nc2nnc(C)s2)cc1`, the IC50 in assay [1] is greater than 300 µM.

On to `CC(=O)Nc1ccc(S(=O)(=O)Nc2nnc(CC(=O)O)s2)cc1`, for which the IC50 in assay [1] was greater than 300 µM.

Compound `CCCCCCCCCCCCc1ccccc1S(=O)(=O)Nc1nncs1` showed an IC50 in assay [1] of 74 µM. Moreover, in assay [2], the inhibition result is “inactive”.

`CCCCCCCCCC(=O)Nc1ccc(S(=O)(=O)Nc2nncs2)cc1` displayed an IC50 in assay [1] of 180 µM.

As for `CCCCCCCCCC(=O)Nc1ccc(S(=O)(=O)Nc2nnc(CC(=O)OCC)s2)cc1`, the IC50 in assay [1] was determined as 170 µM.

In assay [1], `COCCOCCOCC(=O)Nc1ccc(S(=O)(=O)Nc2nncs2)cc1` gave an IC50 greater than 300 µM.

With `CCOC(=O)Cc1nnc(NS(=O)(=O)c2ccc(NC(C)=O)cc2)s1`, the IC50 in assay [1] stood at 176 µM.

Compound `CC(C)(C)c1nnc(NS(=O)(=O)c2ccc(N)cc2)s1` [GLYBUTHIAZOL] had an IC50 in assay [1] greater than 300 µM.

Regarding `CCCCCCCCCC(=O)Nc1ccc(S(=O)(=O)Nc2nnc(C(=O)OCC)s2)cc1`, in assay [1], the IC50 turned out to be 117 µM.

In assay [1], `CCCCCCCCCC(=O)Nc1ccc(S(=O)(=O)Nc2nnc(CC(=O)O)s2)cc1` displayed an IC50 greater than 300 µM.

`O=S(=O)(Nc1nncs1)c1ccc(-c2ccccc2)cc1` returned an IC50 in assay [1] greater than 300 µM.

In assay [1], `Nc1ccc(S(=O)(=O)Nc2nncs2)cc1` gave an IC50 greater than 300 µM.

As for `CCCCCCCCCCCCc1ccc(S(=O)(=O)Nc2nnc(CC(=O)O)s2)cc1`, 117 µM corresponded to half-maximal inhibition in assay [1] (IC50).

In assay [1], `CCCCCCCCCCCCc1cccc(S(=O)(=O)Nc2nncs2)c1` returned an IC50 of 71 µM. For the same compound, the inhibition result in assay [2] is “inactive”.

For the compound `CCCCCCCCCC(=O)Nc1ccc(S(=O)(=O)Nc2nnc(C)s2)cc1`, the IC50 in assay [1] was 149 µM.

Take `CCCCCCCCCC(=O)Nc1ccc(S(=O)(=O)Nc2nnc(CO)s2)cc1`: the half-inhibitory concentration (IC50) in assay [1] worked out at 189 µM.

Compound `CC(=O)Nc1ccc(S(=O)(=O)Nc2nncs2)cc1` showed an IC50 in assay [1] greater than 300 µM.

Consider `CCc1nnc(NS(=O)(=O)c2ccc(NC(C)=O)cc2)s1`, for which, in assay [1], the IC50 is greater than 300 µM.

In the case of `Nc1ccc(S(=O)(=O)Nc2nnc(CO)s2)cc1`, the IC50 in assay [1] was greater than 300 µM.
